Results collected from several papers.
Target: Serine/threonine-protein kinase PLK3 (PLK3, Homo sapiens, UniProt Q9H4B4)

| SMILES | observed | action | method | concentration | measurement | result |
| --- | --- | --- | --- | --- | --- | --- |
| C#Cc1cc(-c2cc(Nc3nc(N[C@@H](C)c4ccc(F)cn4)ncc3Cl)n[nH]2)ccc1C=O | enzyme activity | inhibitor |  | 0.2 µM | inhibition | 12.9% |
| COc1ccc2oc(-c3ccc4nc(N)oc4c3)c/c(=N\c3ccccc3NC(=O)CCN)c2c1 | binding |  |  | 1 µM | remaining binding | 101% |
| CC#CC(=O)N1CCC[C@H]1c1nc(-c2ccc(C(=O)Nc3ccccn3)cc2)c2c(N)nccn12 | enzyme activity | inhibitor |  | 1 µM | inhibition | 0% |
| C1=C/COCc2cc(ccc2OCCN2CCCC2)Nc2nccc(n2)-c2cccc(c2)COC/1 | binding |  |  | 0.1 µM | remaining binding | 99% |
| N#Cc1ccc(NC(=O)Nc2ccccc2)cc1 | cell-free assay |  | competition with immobilised ligand | 25 µM | remaining binding | 88% |
| CCCCC(=O)Nc1ccc(-c2ccc3ncn(CCC)c(=O)c3c2)cn1 | binding |  | competition with immobilised ligand | 0.5 µM | remaining binding | 98% |
| COc1ccc2[nH]c3c4[nH]c5ccc(OC)cc5c4c4c(c3c2c1)C(=O)NC4=O | binding |  |  | 1 µM | remaining binding | 88% |
| C=CC(=O)N1CCC([C@@H]2CCNc3c(C(N)=O)c(-c4ccc(Oc5ccccc5)cc4)nn32)CC1 | enzyme activity | inhibitor |  | 1 µM | inhibition | 2% |
| C#Cc1cnc(Nc2ccnc(CO)c2)nc1Nc1ccccc1S(C)(=O)=NC#N (stereo not shown) | cell-free assay |  |  | 1 µM | remaining signal | 34% |
| C[C@H]1CC[C@H](n2c3cnccc3c3cnc(Nc4ccc5c(n4)CCN(C(=O)CO)C5)nc32)CC1 | cell-free assay |  |  | 1 µM | remaining signal | 100% |
